Assay results collected from several papers.
Lines come from different studies, so protocols differ.
Target: BDNF/NT-3 growth factors receptor (NTRK2, Homo sapiens, UniProt Q16620)

SMILES	read-out	action	technique	tested at	quantity	result
CCN(CC)CCNC(=O)c1c(C)[nH]c(/C=C2\C(=O)Nc3ccc(F)cc32)c1C	cell-free assay	–	–	0.3 µM	inhibition	70%
Nc1cnc(N2CCc3cc(S(=O)(=O)Nc4c(F)cc(Cl)cc4F)cc(N4CCCC4=O)c32)nc1	cell-free assay	–	competition with immobilised ligand	1 µM	remaining binding	100%
O=C(Nc1cccc(F)c1)Nc1cccc(C(=O)Nc2ccc3[nH]ncc3c2)c1	enzyme activity	inhibitor	FRET	1 µM	inhibition	19.3%
Cc1sc(C(=O)NC2COC2)cc1-n1cc(NC(=O)Nc2c(F)cccc2Cl)cn1	enzyme activity	inhibitor	–	10 µM	remaining activity	92.4%
O=C(Nc1cccc(C(=O)Nc2ccc3[nH]ncc3c2)c1)Nc1cccc(C(F)(F)F)c1	enzyme activity	inhibitor	FRET	1 µM	inhibition	24.5%
Cc1cc(-n2nc(Cc3cc(F)cc(C(F)(F)F)c3)nc2C)ccc1C(N)=O	cell-free assay	–	competition with immobilised ligand	1 µM	remaining binding	98%
O=C(Cc1ccc(C(F)(F)F)cc1)Nc1cccc(C(=O)Nc2ccc3[nH]ncc3c2)c1	enzyme activity	inhibitor	FRET	1 µM	inhibition	16.8%
CN(c1ccnc(CNc2nc(Nc3ccc4c(c3)CC(=O)N4)ncc2C(F)(F)F)n1)S(C)(=O)=O	cell-free assay	–	competition with immobilised ligand	1 µM	remaining binding	21%
CCCOc1ccc(OC)c(F)c1C(=O)c1ccc(C(=O)N[C@@H]2CNC[C@H]2NC(=O)c2ccc3[nH]ncc3c2)cc1	enzyme activity	inhibitor	–	10 µM	remaining activity	71%
CCCOc1ccc([C@@H]2[C@@H](C(=O)O)[C@H](c3ccc4c(c3)OCO4)CN2CC(=O)Nc2c(CC)cccc2CC)cc1	cell-free assay	–	competition with immobilised ligand	1 µM	remaining binding	100%
O=C(Nc1cnn2ccc(N3CCC[C@@H]3c3cc(F)ccc3F)nc12)N1CC[C@H](O)C1	enzyme activity	inhibitor	FRET	1 µM	inhibition	100%
Cc1ccc(Nc2nccc(N(C)c3ccc4c(C)n(C)nc4c3)n2)cc1S(N)(=O)=O	cell-free assay	–	–	0.5 µM	remaining signal	91.5%
O=C(Nc1ccccc1)Nc1cccc(C(=O)Nc2ccc3[nH]ncc3c2)c1	enzyme activity	inhibitor	FRET	1 µM	inhibition	12.3%
O=C1Nc2ccc(Cl)cc2C1=Cc1cc(Cl)c(O)c(Cl)c1	cell-free assay	–	–	0.5 µM	remaining signal	61.1%
c1ccc(N2CCN(Cc3nc4ccccc4[nH]3)CC2)nc1	cell-free assay	–	competition with immobilised ligand	1 µM	remaining binding	100%
Cc1cc(NC(=O)c2cccc3cc(-c4cccc5[nH]nc(N)c45)ccc23)ccc1F	enzyme activity	inhibitor	–	0.1 µM	activity vs control	107%
O=C(Nc1cnn(-c2csc(C(=O)NC3COC3)c2)c1)Nc1ccccc1Cl	enzyme activity	inhibitor	–	5 µM	remaining activity	84.2%
CC(C)(C)c1nc2c(s1)c1nc(N)ncc1c1ccc(NS(=O)(=O)c3c(F)cccc3F)c(F)c12	enzyme activity	inhibitor	radiometric	1 µM	remaining activity	65%
O=C(Nc1ccc2[nH]ncc2c1)c1cccc(NC(=S)Nc2cc(C(F)(F)F)cc(C(F)(F)F)c2)c1	enzyme activity	inhibitor	FRET	1 µM	inhibition	11.2%
Cc1ccc(C(=O)NCc2ccsc2)cc1C#Cc1cn(C(C)C)c2ncnc(N)c12	enzyme activity	inhibitor	–	1 µM	activity vs control	58%
Oc1cccc(-c2nc(N3CCOCC3)c3oc4ncccc4c3n2)c1	cell-free assay	–	–	0.5 µM	remaining signal	90.2%
O=C(Nc1cccc(C(=O)Nc2ccc3[nH]ncc3c2)c1)Nc1ccccc1Cl	enzyme activity	inhibitor	FRET	1 µM	inhibition	20.6%
Cc1c(NC(=O)c2cc(C(N)=O)nc3cc(F)ccc23)c(C(F)(F)F)nn1Cc1ccc(C(C)(C)C)cc1	cell-free assay	–	competition with immobilised ligand	1 µM	remaining binding	100%
Cc1ccc(NC(=O)c2ccc(C)c(C(F)(F)F)c2)cc1C#Cc1nn(C2CCC(O)CC2)c2ncnc(N)c12 (stereo not shown)	cell-free assay	–	–	10 µM	remaining signal	4%
O=C(Nc1ccc(Oc2ccc(F)cc2)cc1)N1CCc2ncccc2[C@H]1c1ccc(F)cc1	cell-free assay	–	competition with immobilised ligand	1 µM	remaining binding	84%
Cc1ccc(NC(=O)c2ccc(CN3CCN(C)CC3)cc2)cc1Nc1nc(-c2cccnc2)cs1	cell-free assay	–	–	0.5 µM	remaining signal	101%
O=C(Nc1ccc(C(F)(F)F)cc1)Nc1cccc(C(=O)Nc2ccc3[nH]ncc3c2)c1	enzyme activity	inhibitor	FRET	1 µM	inhibition	14%
O=C1CCc2cc(Nc3cc(OC4CCOCC4)c([N+](=O)[O-])cc3Cl)ccc2N1	cell-free assay	–	competition with immobilised ligand	1 µM	remaining binding	100%
